Results: ChEMBL document CHEMBL5252546, “Salutaxel, a Conjugate of Docetaxel and a Muramyl Dipeptide (MDP) Analogue, Acts as Multifunctional Prodrug That Inhibits Tumor Growth and Metastasis” (J Med Chem, 2018)
Activity calls are given as the source filed them. The calls are words filed in the database; no cut-off is given here.

Experiments:
4T1 [1] = assay: Antitumor activity against mouse 4T1 cells implanted in BALB/c mouse assessed as decrease in tumor MMP9 expression level at 5.7 mg/kg,iv administrated once per week for 4 weeks in presence of compound 5b by western blot assay; assay type: functional, organism-based
Outline: (§1)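 Tumour-bearing BALB/c mice (4T1 cells into mammary fat pad) given iv saline vehicle or test agents once weekly for 4 weeks. Tumours excised and probed by western blot for MMP9, MMP2 and NOD1, β-actin as loading control. Bands averaged over five mice per group; representative of two independent experiments.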

4T1 [2] = assay: Antitumor activity against mouse 4T1 cells implanted in BALB/c mouse assessed as increase in tumor NOD1 expression level at 5.7 mg/kg,iv administrated once per week for 4 weeks by western blot assay; assay type: functional, organism-based; outline: as §1
4T1 [3] = assay: Antitumor activity against mouse 4T1 cells implanted in BALB/c mouse assessed as decrease in serum MMP9 level at 5.7 mg/kg,iv administrated once per week for 4 weeks in presence of MDA-205 by ELISA; assay type: functional, organism-based
[4] = Toxicity in BALB/c mouse xenografted with human HCT-116 cells assessed as body weight loss at 5.7 mg/kg,iv administrated once per week for 3 weeks; assay type: organism-based; conditions: in vivo, 504 h
Outline: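 Nude BALB/c nu/nu mice received subcutaneous human tumour cells into the right flank. Dosing started at mean tumour volume of 100–120 mm3, iv once weekly for 3 weeks; the taxane arm was an equimolar control. Body weight and overt side effects were monitored. Mean ± SEM, n = 8.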

4T1 [5] = assay: Antitumor activity against mouse 4T1 cells implanted in BALB/c mouse assessed as decrease in serum MMP9 level at 5.7 mg/kg,iv administrated once per week for 4 weeks by ELISA; assay type: functional, organism-based
[6] = Toxicity in BALB/c mouse injected with mouse 4T1 cells assessed as body weight loss at 5.7 mg/kg,iv administrated once per week for 4 weeks; assay type: organism-based; conditions: in vivo, 672 h
4T1 [7] = assay: Antitumor activity against mouse 4T1 cells implanted in BALB/c mouse assessed as decrease in lung MMP2 expression level at 5.7 mg/kg,iv administrated once per week for 4 weeks by western blot assay; assay type: functional, organism-based
Outline: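 4T1 cells injected into mammary fat pads of BALB/c mice. Saline vehicle or test article given iv once weekly for 4 weeks. Spleen, lung and tumor lysates immunoblotted for MMP2/MMP9 with β-actin as loading control. Bands averaged over five mice per group, representative of two independent experiments.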

[8] = Plasma protein binding in dog plasma incubated for 4 hrs; assay type: ADME, cell-free, Canis lupus familiaris; conditions: read-out: PPB (converted)
[9] = Prodrug conversion in mouse plasma implanted with mouse 4T1 cells assessed as AUC (0-t) of docetaxel at 4 mg/kg,iv measured upto 72 hrs; assay type: ADME, organism-based; parameters: time < 72 hrs, dose 4 mg/kg, route iv; conditions: in vivo
4T1 [10] = assay: Antitumor activity against mouse 4T1 cells implanted in BALB/c mouse assessed as decrease in S100A8 mRNA expression in lung at 20 mg/kg,iv administrated qd for 2 days by qRT-PCR analysis; assay type: functional, organism-based; conditions: time 2.0 day
Outline: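 Day 19 after 4T1 implantation, mice randomised into five groups; iv vehicle or 20 mg/kg plus ip C12-iE-DAP (50 μg/mouse) and MDP (100 μg/mouse) once daily for 2 days; killed after 48 h; lung mRNA for MMP8, MMP9, PROK2, S100A8, S100A9 and IL-1β by qPCR; mean ± SEM.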

[11] = Volume of distribution at steady state in male Beagle dog at 4 mg/kg,iv measured upto 24 hrs; assay type: ADME, organism-based, Canis lupus familiaris; conditions: in vivo, read-out: Vdss
[12] = Tmax in male Beagle dog at 2 mg/kg,iv measured upto 24 hrs; assay type: ADME, organism-based, Canis lupus familiaris; conditions: in vivo
[13] = Toxicity in Beagle dog assessed as decrease in blood pressure at 1 to 4 mg/kg,iv measured after 1 to 4 hrs; assay type: organism-based, Canis lupus familiaris; conditions: in vivo, dose lower 1 mg/kg, time lower 1 hrs, dose upper 4 mg/kg, time upper 4 hrs
[14] = Prodrug conversion in mouse tumor implanted with mouse 4T1 cells assessed as Cmax of docetaxel at 4 mg/kg,iv measured upto 72 hrs; assay type: ADME, organism-based, Neoplasm; parameters: time < 72 hrs, dose 4 mg/kg, route iv; conditions: in vivo
[15] = Toxicity in male Sprague-Dawley rat assessed as maximal non-toxic dose at iv administration; assay type: organism-based; conditions: in vivo, read-out: MNTD
[16] = Toxicity in BALB/c mouse xenografted with mouse 4T1 cells assessed as decrease in body weight at 10 mg/kg,iv administrated once per week for 4 weeks; assay type: organism-based; conditions: in vivo, 672 h
[17] = Drug metabolism in rat feces assessed as metabolite MDA-205 formation at 4 mg/kg,iv measured after 24 hrs; assay type: ADME, organism-based; conditions: in vivo
[18] = AUC (0-t) in male Beagle dog at 2 mg/kg,iv measured upto 24 hrs; assay type: ADME, organism-based, Canis lupus familiaris; parameters: dose 2 mg/kg, time < 24 hrs, route iv; conditions: in vivo
Outline: (§2)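 Single iv dose: rats 2, 4 or 8 mg/kg by intravenous injection; Beagle dogs 1, 2 or 4 mg/kg by intravenous infusion. Plasma concentration–time data were analysed by sex and pooled. Reported parameters: Cmax, Tmax, AUC0−t, AUC0−∞, MRT0−∞, t1/2, CL, Vss, given as mean ± SD.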

[19] = Tmax in male rat at 4 mg/kg,iv measured upto 24 hrs; assay type: ADME, organism-based; conditions: in vivo
NCI-H1975 = assay: Antitumor activity against human NCI-H1975 cells xenografted with BALB/c mouse assessed as inhibition of tumor growth at 10 mg/kg,iv administrated once per week for 3 weeks; assay type: functional, organism-based
Outline: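 BALB/c nu/nu mice given subcutaneous human tumour cells in the right flank; dosing began at about 100–120 mm3 mean volume; iv once weekly for 3 weeks, with equimolar parent drug as positive control; tumour volume and weight measured; n = 8, mean ± SEM, ANOVA and Student's t test.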

[20] = Tmax in female rat at 2 mg/kg,iv measured upto 24 hrs; assay type: ADME, organism-based; conditions: in vivo
4T1 [21] = assay: Antitumor activity against mouse 4T1 cells implanted in BALB/c mouse assessed as decrease in serum MMP9 level at 10 mg/kg,iv administrated once per week for 4 weeks by ELISA; assay type: functional, organism-based
Outline: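 4T1 fat-pad model in BALB/c mice, iv 5–20 mg/kg once weekly for 4 weeks, with vehicle and naive groups; serum MMP9, TIMP-1, IL-6 and S100A9 measured by mouse ELISA kits.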

[22] = AUC (0-infinity) in rat at 8 mg/kg,iv measured upto 24 hrs; assay type: ADME, organism-based; parameters: time < 24 hrs, dose 8 mg/kg, route iv; conditions: in vivo; outline: as §2
[23] = Tmax in mouse plasma implanted with mouse 4T1 cells at 10 mg/kg,iv measured upto 72 hrs; assay type: ADME, organism-based
[24] = AUC (0-infinity) in female Beagle dog at 4 mg/kg,iv measured upto 24 hrs; assay type: ADME, organism-based, Canis lupus familiaris; parameters: dose 4 mg/kg, time < 24 hrs, route iv; conditions: in vivo; outline: as §2
[25] = Stability in monkey hepatocyte assessed as compound remaining at 3 uM incubated upto 120 mins; assay type: ADME, cell-based, Macaca mulatta; conditions: rhesus monkey, hepatocytes, 2 h
[26] = Toxicity in Beagle dog assessed as maximal non-toxic dose at iv administration; assay type: organism-based, Canis lupus familiaris; conditions: in vivo, read-out: MNTD
4T1 [27] = assay: Antitumor activity against mouse 4T1 cells xenografted with BALB/c mouse assessed as inhibition of tumor growth at 5 mg/kg,iv administrated once per week for 4 weeks; assay type: functional; conditions: 4T1, 672 h
Outline: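 4T1 cells injected into the mammary fat pad of BALB/c mice; iv saline vehicle or 5, 10 or 20 mg/kg once weekly for 4 weeks; body weight, tumour volume, tumour weight, lung metastatic nodule count and metastasis score recorded; n = 10, mean ± SEM, ANOVA and Student's t test.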

[28] = Toxicity in BALB/c mouse xenografted with human HCT-116 cells assessed as side effects at 10 mg/kg,iv administrated once per week for 3 weeks; assay type: organism-based; conditions: in vivo, 504 h

SMILES: CC(=O)O[C@@]12CO[C@@H]1C[C@H](O)[C@@]1(C)C(=O)[C@H](O)C3=C(C)[C@@H](OC(=O)[C@H](O)[C@@H](NC(=O)OC(C)(C)C)c4ccccc4)C[C@@](O)([C@@H](OC(=O)c4ccccc4)[C@H]21)C3(C)C [DOCETAXEL ANHYDROUS]
- Activity (4T1 [1]): inactive
- Activity (4T1 [2]): inactive
- Activity (4T1 [3]): Active
- Activity [4]: Non-Toxic
- Activity (4T1 [5]): Active
- Activity [6]: Non-Toxic
- Activity (4T1 [7]): inactive

SMILES: CC(=O)O[C@@]12CO[C@@H]1C[C@H](O)[C@@]1(C)C(=O)[C@H](O)C3=C(C)[C@@H](OC(=O)[C@H](OC(=O)CCC(=O)NCCCC[C@H](NC(=O)CC[C@@H](NC(=O)[C@H](C)NC(=O)/C=C/c4ccc(F)cc4Cl)C(N)=O)C(=O)O)[C@@H](NC(=O)OC(C)(C)C)c4ccccc4)C[C@@](O)([C@@H](OC(=O)c4ccccc4)[C@H]21)C3(C)C
- fraction unbound at 4 h [8]: 0.003
- AUCt [9]: 8.43 µM·h
- Activity (4T1 [10]): Active
- Vd [11]: 0.075 L/kg
- Tmax [12]: 30 min
- Activity [13]: Non-Toxic
- Cmax [14]: 2390 nM
- NOAEL [15]: 4 mg/kg
- Activity [16]: Toxic
- Drug metabolism [17]: Metabolite_Detected
- AUC(0-t) at 24 h [18]: 4840 ng·h/mL
- Tmax [19]: 4.98 min
- inhibition (NCI-H1975): Active
- Tmax [20]: 4.98 min
- Activity (4T1 [21]): Active
- AUC(0-inf) [22]: 46100 ng·h/mL
- Tmax [23]: 1.8 min
- AUC(0-inf) [24]: 20300 ng·h/mL
- Stability [25]: Stable
- NOAEL [26]: 6 mg/kg
- inhibition in vivo at 5 mg/kg (4T1 [27]): 12%
- Activity [28]: Non-Toxic
